Experimental data taken from ChEMBL document CHEMBL1131139, “Synthesis and antibacterial activity of ketolides (6-O-methyl-3-oxoerythromycin derivatives): a new class of antibacterials highly potent against macrolide-resistant and -susceptible respiratory pathogens” (1998).
Values after ≈ are worked out from the molar mass of the structure shown.

Columns and labels:
Assay type in all cases: functional
Escherichia coli = assay: In vitro inhibitory activity against Escherichia coli (250 UC5)
Outline: (§1)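 Two-fold agar dilution on Mueller-Hinton agar (pH 7.4). Inoculum from overnight plate cultures suspended in Mueller-Hinton broth, adjusted to 10^9 CFU/mL, diluted 1:200 and spotted by multipoint inoculator at about 10^4 CFU/spot. Plates incubated 37 °C for 20 h. MIC taken as lowest concentration with no visible growth.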

Streptococcus pyogenes = assay: In vitro inhibitory activity against Streptococcus pyogenes (02A1UC1); outline: as §1
Streptococcus pneumoniae [1] = assay: In vitro inhibitory activity against Streptococcus pneumoniae (EryRi 030SJ5i); outline: as §1
Haemophilus influenzae [2] = assay: In vitro inhibitory activity against Haemophilus influenzae (351HT3); outline: as §1
Haemophilus influenzae [3] = assay: In vitro inhibitory activity against Haemophilus influenzae (351CB12); outline: as §1
Staphylococcus aureus [4] = assay: In vitro inhibitory activity against Staphylococcus aureus (EryRc 011CB20); outline: as §1
Streptococcus pneumoniae [5] = assay: In vitro inhibitory activity against Streptococcus pneumoniae (032UC1); outline: as §1
Streptococcus pneumoniae [6] = assay: In vitro inhibitory activity against Streptococcus pneumoniae (EryRc 030SJ1); outline: as §1
Staphylococcus aureus [7] = assay: In vitro inhibitory activity against Staphylococcus aureus (EryRi 011GO25i); outline: as §1
[8] = system: Staphylococcus epidermidis; assay: In vitro inhibitory activity against Staphylococcus epidermidis (EryRi 012GO11i); outline: as §1
Staphylococcus aureus [9] = assay: In vitro inhibitory activity against Staphylococcus aureus (011UC4); outline: as §1

CC[C@H]1OC(=O)[C@H](C)C(=O)[C@H](C)[C@@H](O[C@@H]2O[C@H](C)C[C@H](N(C)C)[C@H]2O)[C@](C)(OC)C[C@@H](C)/C(=N\OC[C@@H](N)C(=O)[O-])[C@H](C)[C@@H](O)[C@]1(C)O.[K+]
MIC (Escherichia coli): 40 µg/mL | MIC (Streptococcus pyogenes): 40 µg/mL | MIC (Streptococcus pneumoniae [1]): 40 µg/mL | MIC (Haemophilus influenzae [2]): 40 µg/mL | MIC (Haemophilus influenzae [3]): 40 µg/mL | MIC (Staphylococcus aureus [4]): 40 µg/mL | MIC (Streptococcus pneumoniae [5]): 40 µg/mL | MIC (Streptococcus pneumoniae [6]): 40 µg/mL | MIC (Staphylococcus aureus [7]): 40 µg/mL | MIC [8]: 40 µg/mL | MIC (Staphylococcus aureus [9]): 40 µg/mL

CC[C@H]1OC(=O)[C@H](C)C(=O)[C@H](C)[C@@H](O[C@@H]2O[C@H](C)C[C@H](N(C)C)[C@H]2O)[C@](C)(OC)C[C@@H](C)C(=O)[C@H](C)[C@H]2NC(=O)O[C@@]21C
MIC (Escherichia coli): 40 µg/mL (≈ 65.3 µM) | MIC (Streptococcus pyogenes): 0.04 µg/mL (≈ 0.0653 µM) | MIC (Streptococcus pneumoniae [1]): 2.5 µg/mL (≈ 4.08 µM) | MIC (Haemophilus influenzae [2]): 5 µg/mL (≈ 8.16 µM) | MIC (Haemophilus influenzae [3]): 5 µg/mL (≈ 8.16 µM) | MIC (Staphylococcus aureus [4]): 40 µg/mL (≈ 65.3 µM) | MIC (Streptococcus pneumoniae [5]): 0.02 µg/mL (≈ 0.0326 µM) | MIC (Streptococcus pneumoniae [6]): 5 µg/mL (≈ 8.16 µM) | MIC (Staphylococcus aureus [7]): 0.6 µg/mL (≈ 0.979 µM) | MIC [8]: 10 µg/mL (≈ 16.3 µM) | MIC (Staphylococcus aureus [9]): 0.6 µg/mL (≈ 0.979 µM)

CC[C@H]1OC(=O)[C@H](C)C(=O)[C@H](C)[C@@H](O[C@@H]2O[C@H](C)C[C@H](N(C)C)[C@H]2O)[C@](C)(OC)C[C@@H](C)/C(=N\OC2CCCN(CCCc3ccccc3)C2)[C@H](C)[C@@H](O)[C@]1(C)O (stereo not given in full)
MIC (Escherichia coli): 40 µg/mL (≈ 49.7 µM) | MIC (Streptococcus pyogenes): 0.08 µg/mL (≈ 0.0995 µM) | MIC (Streptococcus pneumoniae [1]): 0.3 µg/mL (≈ 0.373 µM) | MIC (Haemophilus influenzae [2]): 5 µg/mL (≈ 6.22 µM) | MIC (Haemophilus influenzae [3]): 0.6 µg/mL (≈ 0.746 µM) | MIC (Staphylococcus aureus [4]): 40 µg/mL (≈ 49.7 µM) | MIC (Streptococcus pneumoniae [5]): 0.08 µg/mL (≈ 0.0995 µM) | MIC (Streptococcus pneumoniae [6]): 1.2 µg/mL (≈ 1.49 µM) | MIC (Staphylococcus aureus [7]): 0.6 µg/mL (≈ 0.746 µM) | MIC [8]: 0.6 µg/mL (≈ 0.746 µM) | MIC (Staphylococcus aureus [9]): 0.3 µg/mL (≈ 0.373 µM)

CC[C@H]1OC(=O)[C@H](C)[C@@]2(O)O[C@@](C)(C[C@@H](C)/C(=N\O)[C@H](C)[C@@H](O)[C@]1(C)O)[C@H](O[C@@H]1O[C@H](C)C[C@H](N(C)C)[C@H]1O)[C@H]2C
MIC (Escherichia coli): 40 µg/mL (≈ 67.9 µM) | MIC (Streptococcus pyogenes): 40 µg/mL (≈ 67.9 µM) | MIC (Streptococcus pneumoniae [1]): 40 µg/mL (≈ 67.9 µM) | MIC (Haemophilus influenzae [2]): 10 µg/mL (≈ 17 µM) | MIC (Haemophilus influenzae [3]): 10 µg/mL (≈ 17 µM) | MIC (Staphylococcus aureus [4]): 40 µg/mL (≈ 67.9 µM) | MIC (Streptococcus pneumoniae [5]): 40 µg/mL (≈ 67.9 µM) | MIC (Streptococcus pneumoniae [6]): 40 µg/mL (≈ 67.9 µM) | MIC (Staphylococcus aureus [7]): 40 µg/mL (≈ 67.9 µM) | MIC [8]: 40 µg/mL (≈ 67.9 µM) | MIC (Staphylococcus aureus [9]): 40 µg/mL (≈ 67.9 µM)

CC[C@H]1OC(=O)[C@H](C)C(=O)[C@H](C)[C@@H](O[C@@H]2O[C@H](C)C[C@H](N(C)C)[C@H]2O)[C@](C)(OC)C[C@@H](C)/C(=N\O[C@@H]2CCCNC2)[C@H](C)[C@@H](O)[C@]1(C)O
MIC (Escherichia coli): 40 µg/mL (≈ 58.3 µM) | MIC (Streptococcus pyogenes): 0.04 µg/mL (≈ 0.0583 µM) | MIC (Streptococcus pneumoniae [1]): 0.3 µg/mL (≈ 0.437 µM) | MIC (Haemophilus influenzae [2]): 2.5 µg/mL (≈ 3.64 µM) | MIC (Haemophilus influenzae [3]): 0.6 µg/mL (≈ 0.875 µM) | MIC (Staphylococcus aureus [4]): 40 µg/mL (≈ 58.3 µM) | MIC (Streptococcus pneumoniae [5]): 0.08 µg/mL (≈ 0.117 µM) | MIC (Streptococcus pneumoniae [6]): 0.3 µg/mL (≈ 0.437 µM) | MIC (Staphylococcus aureus [7]): 2.5 µg/mL (≈ 3.64 µM) | MIC [8]: 0.6 µg/mL (≈ 0.875 µM) | MIC (Staphylococcus aureus [9]): 0.15 µg/mL (≈ 0.219 µM)

CC[C@H]1OC(=O)[C@H](C)C(=O)[C@H](C)[C@@H](O[C@@H]2O[C@H](C)C[C@H](N(C)C)[C@H]2O)[C@](C)(OC)C[C@@H](C)C(=O)[C@H](C)[C@H]2N(NCCCc3cccc(Cl)c3)C(=O)O[C@]12C
MIC (Escherichia coli): 40 µg/mL (≈ 51.3 µM) | MIC (Streptococcus pyogenes): 0.02 µg/mL (≈ 0.0256 µM) | MIC (Streptococcus pneumoniae [1]): 0.08 µg/mL (≈ 0.103 µM) | MIC (Haemophilus influenzae [2]): 1.2 µg/mL (≈ 1.54 µM) | MIC (Haemophilus influenzae [3]): 2.5 µg/mL (≈ 3.2 µM) | MIC (Staphylococcus aureus [4]): 40 µg/mL (≈ 51.3 µM) | MIC (Streptococcus pneumoniae [5]): 0.02 µg/mL (≈ 0.0256 µM) | MIC (Streptococcus pneumoniae [6]): 2.5 µg/mL (≈ 3.2 µM) | MIC (Staphylococcus aureus [7]): 0.08 µg/mL (≈ 0.103 µM) | MIC [8]: 0.04 µg/mL (≈ 0.0513 µM) | MIC (Staphylococcus aureus [9]): 0.04 µg/mL (≈ 0.0513 µM)

CC[C@H]1OC(=O)[C@H](C)C(=O)[C@H](C)[C@@H](O[C@@H]2O[C@H](C)C[C@H](N(C)C)[C@H]2O)[C@](C)(OC)C[C@@H](C)/C(=N/OCOCCOC)[C@H](C)[C@@H](O)[C@]1(C)O
MIC (Escherichia coli): 40 µg/mL (≈ 57.9 µM) | MIC (Streptococcus pyogenes): 0.15 µg/mL (≈ 0.217 µM) | MIC (Streptococcus pneumoniae [1]): 10 µg/mL (≈ 14.5 µM) | MIC (Haemophilus influenzae [2]): 40 µg/mL (≈ 57.9 µM) | MIC (Haemophilus influenzae [3]): 40 µg/mL (≈ 57.9 µM) | MIC (Staphylococcus aureus [4]): 40 µg/mL (≈ 57.9 µM) | MIC (Streptococcus pneumoniae [5]): 0.15 µg/mL (≈ 0.217 µM) | MIC (Streptococcus pneumoniae [6]): 40 µg/mL (≈ 57.9 µM) | MIC (Staphylococcus aureus [7]): 2.5 µg/mL (≈ 3.62 µM) | MIC [8]: 1.2 µg/mL (≈ 1.74 µM) | MIC (Staphylococcus aureus [9]): 1.2 µg/mL (≈ 1.74 µM)

CC[C@H]1OC(=O)[C@H](C)[C@@]2(O)O[C@@](C)(C[C@@H](C)/C(=N\OCOCCOC)[C@H](C)[C@@H](O)[C@]1(C)O)[C@H](O[C@@H]1O[C@H](C)C[C@H](N(C)C)[C@H]1O)[C@H]2C
MIC (Escherichia coli): 40 µg/mL (≈ 59.1 µM) | MIC (Streptococcus pyogenes): 40 µg/mL (≈ 59.1 µM) | MIC (Streptococcus pneumoniae [1]): 40 µg/mL (≈ 59.1 µM) | MIC (Haemophilus influenzae [2]): 40 µg/mL (≈ 59.1 µM) | MIC (Haemophilus influenzae [3]): 40 µg/mL (≈ 59.1 µM) | MIC (Staphylococcus aureus [4]): 40 µg/mL (≈ 59.1 µM) | MIC (Streptococcus pneumoniae [5]): 40 µg/mL (≈ 59.1 µM) | MIC (Streptococcus pneumoniae [6]): 40 µg/mL (≈ 59.1 µM) | MIC (Staphylococcus aureus [7]): 40 µg/mL (≈ 59.1 µM) | MIC [8]: 40 µg/mL (≈ 59.1 µM) | MIC (Staphylococcus aureus [9]): 40 µg/mL (≈ 59.1 µM)

CCCNCCO/N=C1\[C@H](C)C[C@@](C)(OC)[C@H](O[C@@H]2O[C@H](C)C[C@H](N(C)C)[C@H]2O)[C@@H](C)C(=O)[C@@H](C)C(=O)O[C@H](CC)[C@@](C)(O)[C@H](O)[C@H]1C
MIC (Escherichia coli): 40 µg/mL (≈ 58.1 µM) | MIC (Streptococcus pyogenes): 0.04 µg/mL (≈ 0.0581 µM) | MIC (Streptococcus pneumoniae [1]): 1.2 µg/mL (≈ 1.74 µM) | MIC (Haemophilus influenzae [2]): 40 µg/mL (≈ 58.1 µM) | MIC (Haemophilus influenzae [3]): 10 µg/mL (≈ 14.5 µM) | MIC (Staphylococcus aureus [4]): 40 µg/mL (≈ 58.1 µM) | MIC (Streptococcus pneumoniae [5]): 10 µg/mL (≈ 14.5 µM) | MIC (Streptococcus pneumoniae [6]): 40 µg/mL (≈ 58.1 µM) | MIC (Staphylococcus aureus [7]): 0.3 µg/mL (≈ 0.436 µM) | MIC [8]: 0.15 µg/mL (≈ 0.218 µM) | MIC (Staphylococcus aureus [9]): 0.15 µg/mL (≈ 0.218 µM)

CC[C@H]1OC(=O)[C@H](C)C(=O)[C@H](C)[C@@H](O[C@@H]2O[C@H](C)C[C@H](N(C)C)[C@H]2O)[C@](C)(OC)C[C@@H](C)/C(=N\OCCN2CCCC2)[C@H](C)[C@@H](O)[C@]1(C)O
MIC (Escherichia coli): 40 µg/mL (≈ 57.1 µM) | MIC (Streptococcus pyogenes): 0.15 µg/mL (≈ 0.214 µM) | MIC (Streptococcus pneumoniae [1]): 40 µg/mL (≈ 57.1 µM) | MIC (Haemophilus influenzae [2]): 40 µg/mL (≈ 57.1 µM) | MIC (Haemophilus influenzae [3]): 20 µg/mL (≈ 28.6 µM) | MIC (Staphylococcus aureus [4]): 40 µg/mL (≈ 57.1 µM) | MIC (Streptococcus pneumoniae [5]): 20 µg/mL (≈ 28.6 µM) | MIC (Streptococcus pneumoniae [6]): 20 µg/mL (≈ 28.6 µM) | MIC (Staphylococcus aureus [7]): 2.5 µg/mL (≈ 3.57 µM) | MIC [8]: 0.6 µg/mL (≈ 0.857 µM) | MIC (Staphylococcus aureus [9]): 0.6 µg/mL (≈ 0.857 µM)
